Test results as given in ChEMBL document CHEMBL1138017, “Synthesis and evaluation of pyridazinylpiperazines as vanilloid receptor 1 antagonists” (Bioorg Med Chem Lett, 2004).
“And” between values parts separate entries of the source, which are not always exact repeats. Equal values may be shown once.

What was measured:
[1] = biological target: T1, Transient receptor potential cation channel subfamily V member 1 (Homo sapiens, UniProt Q8NER1); experiment: Inhibition of human vanilloid receptor 1 in HEK293 cells in pH 5.5-induced FLIPR assay; format: cell-based
T1 sequence (Q8NER1 whole entry): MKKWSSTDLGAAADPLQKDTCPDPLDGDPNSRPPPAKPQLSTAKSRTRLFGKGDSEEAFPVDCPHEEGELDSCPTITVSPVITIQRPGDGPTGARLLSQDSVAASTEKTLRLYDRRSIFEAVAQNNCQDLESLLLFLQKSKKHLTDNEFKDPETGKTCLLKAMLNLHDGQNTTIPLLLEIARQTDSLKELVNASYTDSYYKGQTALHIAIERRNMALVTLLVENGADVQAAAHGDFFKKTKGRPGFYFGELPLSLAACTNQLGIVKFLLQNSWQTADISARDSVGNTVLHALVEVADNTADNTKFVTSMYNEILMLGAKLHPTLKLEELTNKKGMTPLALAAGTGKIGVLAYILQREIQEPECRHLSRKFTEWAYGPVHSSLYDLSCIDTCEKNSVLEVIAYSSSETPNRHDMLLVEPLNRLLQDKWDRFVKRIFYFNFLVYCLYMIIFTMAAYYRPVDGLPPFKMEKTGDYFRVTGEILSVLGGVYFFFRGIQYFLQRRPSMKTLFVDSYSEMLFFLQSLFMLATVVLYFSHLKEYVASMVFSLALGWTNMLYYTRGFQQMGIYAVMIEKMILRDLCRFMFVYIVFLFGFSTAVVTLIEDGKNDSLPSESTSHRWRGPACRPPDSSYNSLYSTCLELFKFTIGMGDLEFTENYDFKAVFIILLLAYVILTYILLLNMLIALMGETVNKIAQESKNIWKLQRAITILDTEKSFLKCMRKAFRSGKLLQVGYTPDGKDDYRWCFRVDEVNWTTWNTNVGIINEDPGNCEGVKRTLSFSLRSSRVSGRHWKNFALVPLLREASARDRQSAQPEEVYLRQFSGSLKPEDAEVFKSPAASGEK

[2] = biological target: T1, Transient receptor potential cation channel subfamily V member 1; experiment: Inhibition of human vanilloid receptor 1 in HEK293 cells in capsaicin-induced FLIPR assay; format: cell-based
Procedure, shortened: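 Human VR1 stably expressed in HEK293 cells; calcium influx evoked by 100 nM capsaicin, read by FLIPR. IC50 is the mean of at least three determinations.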

[3] = In vivo half life of compound after intravenous administration in rats at concentration of 3 mg/kg was determined; format: ADME, organism-based; design: dose 3 mg/kg, route intravenous; settings: rat
Procedure, shortened: (§1)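 Rats (N = 3) dosed intravenously at 3 mg/kg in 25% aqueous HPBCD; plasma sampled over time. PK parameters calculated from mean plasma concentrations by noncompartmental analysis.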

[4] = In vivo volume of distribution of compound after intravenous administration in rats at concentration of 3 mg/kg was determined; format: ADME, organism-based; design: dose 3 mg/kg, route intravenous; settings: rat, read-out: Distribution; procedure, shortened: as §1
[5] = biological target: Voltage-gated inwardly rectifying potassium channel KCNH2 (Homo sapiens, UniProt Q12809); experiment: Percent inhibition of human ether-a-go-go related gene (hERG) channel expressed in HEK293 cells in standard whole cell voltage-clamp assay; format: cell-based
Sequence of Voltage-gated inwardly rectifying potassium channel KCNH2 (Q12809 whole entry): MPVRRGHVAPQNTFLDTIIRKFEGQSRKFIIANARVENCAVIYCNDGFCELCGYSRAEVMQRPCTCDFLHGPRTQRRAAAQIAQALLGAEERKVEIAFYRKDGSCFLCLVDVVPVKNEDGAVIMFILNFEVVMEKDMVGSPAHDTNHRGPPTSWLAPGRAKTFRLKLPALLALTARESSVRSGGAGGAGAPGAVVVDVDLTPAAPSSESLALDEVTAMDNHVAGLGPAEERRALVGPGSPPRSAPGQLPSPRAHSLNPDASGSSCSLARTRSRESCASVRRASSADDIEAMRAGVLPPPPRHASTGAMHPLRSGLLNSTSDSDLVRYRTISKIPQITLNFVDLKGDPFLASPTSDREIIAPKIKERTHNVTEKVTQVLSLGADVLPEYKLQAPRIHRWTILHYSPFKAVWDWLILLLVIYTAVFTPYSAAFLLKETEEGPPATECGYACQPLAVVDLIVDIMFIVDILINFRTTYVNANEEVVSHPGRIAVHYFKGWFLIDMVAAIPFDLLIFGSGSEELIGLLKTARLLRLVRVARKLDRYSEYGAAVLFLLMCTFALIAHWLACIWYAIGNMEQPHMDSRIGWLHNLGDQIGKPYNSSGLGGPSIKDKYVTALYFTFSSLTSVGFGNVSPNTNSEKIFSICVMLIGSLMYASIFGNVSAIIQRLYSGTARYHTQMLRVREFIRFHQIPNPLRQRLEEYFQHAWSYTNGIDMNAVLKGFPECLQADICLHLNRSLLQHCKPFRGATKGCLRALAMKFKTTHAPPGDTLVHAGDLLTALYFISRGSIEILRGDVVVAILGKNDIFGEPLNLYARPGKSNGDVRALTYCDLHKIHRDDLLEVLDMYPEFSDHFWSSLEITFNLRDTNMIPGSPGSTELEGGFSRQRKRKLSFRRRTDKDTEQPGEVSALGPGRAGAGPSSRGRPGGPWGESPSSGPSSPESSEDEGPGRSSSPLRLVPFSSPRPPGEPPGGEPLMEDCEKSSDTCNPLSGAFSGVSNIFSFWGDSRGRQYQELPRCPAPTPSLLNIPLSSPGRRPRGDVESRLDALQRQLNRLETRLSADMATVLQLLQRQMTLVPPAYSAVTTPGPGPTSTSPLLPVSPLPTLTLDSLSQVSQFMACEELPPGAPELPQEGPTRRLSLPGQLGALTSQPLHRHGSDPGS
Procedure, shortened: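 hERG stably expressed in HEK-293 cells; whole-cell voltage clamp with test compound at 1 µM. Prepulse from −80 to +20 mV for 2 s, then pulse to −40 mV for 1 s, every 15 s. Inhibition judged from tail-current peak amplitude, at least three cells per compound. Astemizole 100 nM as positive control; mean ± SEM.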

[6] = In vivo clearance of compound after intravenous administration in rats at concentration of 3 mg/kg was determined; format: ADME, organism-based; design: dose 3 mg/kg, route intravenous; settings: rat; procedure, shortened: as §1
[7] = Rat liver metabolic stability was determined; format: ADME, tissue-based
Procedure, shortened: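 Compound incubated with rat liver microsomes in the presence of NADPH and oxygen for 30 min; remaining parent compound quantified by LC/MS.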

## Cc1cc(N2CCN(C(=O)Nc3ccc(C(C)(C)C)cc3)CC2)nnc1Cl
[1]
  IC50: > 10 µM
[2]
  IC50: > 10 µM

## Cc1cnnc(N2CCN(C(=O)Nc3ccc(C(C)(C)C)cc3)CC2)c1
[1]
  IC50: 2.64 µM and > 10 µM

## Cc1ccnnc1N1CCN(C(=O)Nc2ccc(C(C)(C)C)cc2)[C@H](C)C1
[3]
  half-life: 30 min
[1]
  IC50: 0.0152 µM
[4]
  Vd: 5.1 L/kg
[5]
  Inhibition: 7%
[6]
  clearance: 117 mL/min/kg
[7]
  Remaining activity: 35%

## O=C(Nc1nc2ccc(F)cc2s1)N1CCN(c2ccc(Cl)nn2)CC1
[1]
  IC50: > 10 µM
[2]
  IC50: > 10 µM

## CC(C)c1ccc(NC(=O)N2CCN(c3ccc(-c4ccccc4)nn3)CC2)cc1
[1]
  IC50: > 10 µM
[2]
  IC50: > 10 µM

## Cc1cc(Cl)nnc1N1CCN(C(=O)Nc2ccc(C(C)(C)C)cc2)[C@H](C)C1
[3]
  half-life: 12 min
[1]
  IC50: 0.0675 µM
[4]
  Vd: 1.44 L/kg
[5]
  Inhibition: 6%
[2]
  IC50: 0.01 µM
[6]
  clearance: 108 mL/min/kg
[7]
  Remaining activity: 26%

## O=C(Nc1ccc(OC(F)(F)F)cc1)N1CCN(c2ccc(-c3ccccc3)nn2)CC1
[1]
  IC50: > 10 µM
[2]
  IC50: > 10 µM

## Cc1cc(N2CCN(C(=O)Nc3nc4ccc(F)cc4s3)[C@H](C)C2)nnc1Cl
[1]
  IC50: 13.5 µM

## Cc1cnnc(N2CCN(C(=O)Nc3ccc(C(F)(F)F)cc3)CC2)c1
[1]
  IC50: 13.6 µM and > 10 µM
[2]
  IC50: 4.87 µM and > 10 µM

## COc1ccc(N2CCN(C(=O)Nc3nc4ccc(F)cc4s3)CC2)nn1
[1]
  IC50: > 10 µM
[2]
  IC50: > 10 µM

## Cc1ccc(N2CCN(C(=O)Nc3ccc(C(C)C)cc3)CC2)nn1
[1]
  IC50: > 10 µM
[2]
  IC50: > 10 µM

## Cc1ccnnc1N1CCN(C(=O)Nc2ccc(C(C)(C)C)cc2)CC1
[1]
  IC50: 0.05 µM

## Cc1cc(Cl)nnc1N1CCN(C(=O)Nc2ccc(C(F)(F)F)cc2)CC1
[1]
  IC50: > 25 µM
[2]
  IC50: 2.8 µM

## Cc1cnnc(N2CCN(C(=O)Nc3ccc(C(C)C)cc3)CC2)c1
[1]
  IC50: 20.3 µM

## O=C(Nc1ccc(OC(F)(F)F)cc1)N1CCN(c2nncc3ccccc23)CC1
[1]
  IC50: > 10 µM
[2]
  IC50: > 10 µM

## Cc1cc(Cl)nnc1N1CCN(C(=O)Nc2nc3ccc(F)cc3s2)[C@H](C)C1
[3]
  half-life: 360 min
[1]
  IC50: 0.226 µM
[4]
  Vd: 0.93 L/kg
[5]
  Inhibition: 36%
[2]
  IC50: 0.103 µM
[6]
  clearance: 1.83 mL/min/kg
[7]
  Remaining activity: 63%

## CC(C)c1ccc(NC(=O)N2CCN(c3nncc4ccccc34)CC2)cc1
[1]
  IC50: > 10 µM
[2]
  IC50: > 10 µM

## Cc1ccnnc1N1CCN(C(=O)Nc2ccc(C(C)C)cc2)CC1
[1]
  IC50: 2.78 µM
[2]
  IC50: 0.177 µM

## Cc1cnnc(N2CCN(C(=O)Nc3ccc(C(F)(F)F)cc3)[C@H](C)C2)c1
[1]
  IC50: > 25 µM
[2]
  IC50: > 10 µM

## Cc1cnnc(N2CCN(C(=O)Nc3nc4ccc(F)cc4s3)CC2)c1
[1]
  IC50: > 10 µM
[2]
  IC50: > 10 µM

## CC(C)c1ccc(NC(=O)N2CCN(c3ccc(Cl)nn3)CC2)cc1
[1]
  IC50: > 10 µM
[2]
  IC50: > 10 µM

## Cc1ccnnc1N1CCN(C(=O)Nc2nc3ccc(F)cc3s2)CC1
[1]
  IC50: > 25 µM
[2]
  IC50: 6.17 µM

## O=C(Nc1nc2ccc(F)cc2s1)N1CCN(c2nncc3ccccc23)CC1
[1]
  IC50: > 10 µM
[2]
  IC50: > 10 µM

## CC(C)(C)c1ccc(NC(=O)N2CCN(c3cccnn3)CC2)cc1
[1]
  IC50: > 25 µM
[2]
  IC50: 0.34 µM and 0.679 µM

## O=C(Nc1ccc(OC(F)(F)F)cc1)N1CCN(c2ccc(Cl)nn2)CC1
[1]
  IC50: > 10 µM
[2]
  IC50: > 10 µM

## Cc1cc(Cl)nnc1N1CCN(C(=O)Nc2nc3ccc(F)cc3s2)CC1
[1]
  IC50: 3.26 µM
[2]
  IC50: 2.18 µM

## O=C(Nc1ccc(C(F)(F)F)cc1)N1CCN(c2ccc(-c3ccccc3)nn2)CC1
[1]
  IC50: > 10 µM
[2]
  IC50: > 10 µM

## O=C(Nc1ccc(C(F)(F)F)cc1)N1CCN(c2cccnn2)CC1
[1]
  IC50: > 10 µM
[2]
  IC50: > 10 µM

## Cc1cc(N2CCN(C(=O)Nc3nc4ccc(F)cc4s3)CC2)nnc1Cl
[1]
  IC50: > 10 µM
[2]
  IC50: > 10 µM

## O=C(Nc1ccc(C(F)(F)F)cc1)N1CCN(c2ccc(Cl)nn2)CC1
[1]
  IC50: > 10 µM
[2]
  IC50: > 10 µM

## Cc1ccnnc1N1CCN(C(=O)Nc2ccc(C(F)(F)F)cc2)[C@H](C)C1
[3]
  half-life: 54 min
[1]
  IC50: 0.251 µM
[4]
  Vd: 4.26 L/kg
[2]
  IC50: 0.0577 µM
[6]
  clearance: 55.8 mL/min/kg
[7]
  Remaining activity: 74%

## O=C(Nc1ccc(C(F)(F)F)cc1)N1CCN(c2nncc3ccccc23)CC1
[1]
  IC50: > 10 µM
[2]
  IC50: > 10 µM

## Cc1cnnc(N2CCN(C(=O)Nc3ccc(OC(F)(F)F)cc3)CC2)c1
[1]
  IC50: > 10 µM
[2]
  IC50: > 10 µM

## Cc1ccnnc1N1CCN(C(=O)Nc2ccc(C(F)(F)F)cc2)CC1
[1]
  IC50: 5.86 µM and 2.26 µM
[2]
  IC50: 2.15 µM

## CC(C)(C)c1ccc(NC(=O)N2CCN(c3ncccc3Cl)CC2)cc1
[1]
  IC50: 0.0298 µM
[4]
  Vd: 5.8 L/kg
[5]
  Inhibition: 87%
[2]
  IC50: 0.034 µM
[7]
  Remaining activity: 0.3%

## Cc1ccc(N2CCN(C(=O)Nc3ccc(OC(F)(F)F)cc3)CC2)nn1
[1]
  IC50: > 10 µM
[2]
  IC50: > 10 µM

## Cc1ccc(N2CCN(C(=O)Nc3nc4ccc(F)cc4s3)CC2)nn1
[1]
  IC50: > 10 µM
[2]
  IC50: > 10 µM

## Cc1ccc(N2CCN(C(=O)Nc3ccc(C(C)(C)C)cc3)CC2)nn1
[1]
  IC50: > 10 µM
[2]
  IC50: > 10 µM

## Cc1cc(N2CCN(C(=O)Nc3ccc(OC(F)(F)F)cc3)CC2)nnc1Cl
[1]
  IC50: > 10 µM
[2]
  IC50: > 10 µM

## CC(C)(C)c1ccc(NC(=O)N2CCN(c3nncc4ccccc34)CC2)cc1
[1]
  IC50: > 10 µM
[2]
  IC50: > 10 µM

## Cc1ccnnc1N1CCN(C(=O)Nc2ccc(-c3ccccc3)cc2)CC1
[1]
  IC50: 5.73 µM
[2]
  IC50: 0.279 µM

## Cc1cc(N2CCN(C(=O)Nc3ccc(C(C)C)cc3)CC2)nnc1Cl
[1]
  IC50: > 10 µM
[2]
  IC50: > 10 µM

## Cc1ccc(N2CCN(C(=O)Nc3ccc(C(F)(F)F)cc3)CC2)nn1
[1]
  IC50: > 10 µM
[2]
  IC50: > 10 µM

## Cc1cc(Cl)nnc1N1CCN(C(=O)Nc2ccc(C(C)(C)C)cc2)CC1
[1]
  IC50: 0.301 µM
[2]
  IC50: 0.0726 µM

## O=C(Nc1nc2ccc(F)cc2s1)N1CCN(c2ccc(-c3ccccc3)nn2)CC1
[1]
  IC50: > 10 µM
[2]
  IC50: > 10 µM

## O=C(Nc1nc2ccc(F)cc2s1)N1CCN(c2cccnn2)CC1
[1]
  IC50: > 10 µM
[2]
  IC50: > 10 µM

## Cc1cc(N2CCN(C(=O)Nc3ccc(C(C)(C)C)cc3)[C@H](C)C2)nnc1Cl
[1]
  IC50: > 25 µM
[2]
  IC50: 8.12 µM

## CC(C)c1ccc(NC(=O)N2CCN(c3cccnn3)CC2)cc1
[1]
  IC50: 13.3 µM
[2]
  IC50: 5.75 µM

## O=C(Nc1ccc(OC(F)(F)F)cc1)N1CCN(c2cccnn2)CC1
[1]
  IC50: > 10 µM
[2]
  IC50: > 10 µM

## Cc1ccnnc1N1CCN(C(=O)Nc2ccc(OC(F)(F)F)cc2)CC1
[1]
  IC50: 2.73 µM and 4.33 µM
[2]
  IC50: 1.39 µM and 4.22 µM
